Source: PubChem BioAssay
TAAR1 antagonist – antagonists of human TAAR1. Q96RJ0. CHO RD-HGA16 TAAR1, Fluo-8 calcium fluorescence, antagonist. inhibition, % at 3 µM. actives 1.5% (n = 360,000);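 active = inhibition above a per-plate cutoff, the mean inhibition of test compounds on that plate plus 3 SD, cut at about 49% in these data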;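 note: 0% = DMSO plus EC80 beta-PEA response and 100% = DMSO alone without agonist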
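System: CHO RD-HGA16 cells bearing hTAAR1. Reagent: EC80 β-phenethylamine stimulus. Schedule: seeding 17-24 h prior, 75-min 37 °C, 30-min RT dye loading. Signal: Fluo-8 intracellular calcium dye fluorescence, real-time kinetic reads. Read-out: % inhibition from peak post-agonist over basal fluorescence ratio. Benchmarks: vehicle wells and EC80 agonist wells. Replicates: n of 1.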
TAAR1 ag – human TAAR1 agonism. CHO RD-HGA16 TAAR1, Fluo-8 calcium fluorescence; vehicle wells 0%, saturating PEA agonist 100%. Q96RJ0. activation, % at 3 µM. actives 0.99% (n = 360,000);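 active = activation above the mean activation of all test compounds in the run plus 3 SD, cut at about 38% in these data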
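Benchmarks: low control DMSO, high control PEA (EC100); System: CHO RD-HGA16 cells carrying human TAAR1 plus Gα16; Detection: Fluo-8 fluorescence, 5 s baseline then 140 s kinetic read; Schedule: 17-24 h plating, Fluo-8 75 min 37 °C, 30 min RT; Read-out basis: % activation from peak over basal fluorescence ratio, DMSO-to-PEA scaled.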
OX1R antag-1 – antagonists of human orexin 1 receptor (OX1R). OX1R-expressing cells, FRET antagonist read-out. inhibition, % at 6.6 µM. O43613. actives 1.8% (n = 330,000); in the data active = inhibition mostly above about 38%, no sharp cut-off; inactive = mostly below about 40%;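 note: 0% = agonist challenge alone and 100% = reference antagonist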
OX1R antag-2 – antagonists of human orexin 1 receptor; actives 0.43% (n = 330,000); O43613; CHO/OX1R cells, Fluo-8 calcium fluorescence, orexin A; inhibition, % at 5 µM;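 active = inhibition above its plate's threshold, mean inhibition of all tested compounds on the plate plus 3 SD, cut at about 37% in these data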;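 note: 0% = orexin A challenge wells and 100% = SB-334867-A antagonist wells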
GalR3 antagonist – human GalR3 antagonism | HEK293 GalR3-CNG cAMP membrane potential fluorescence; galR3 body fused to GalR1 C-terminus | O60755 | inhibition, % at 3 µM | actives 0.44% (n = 360,000) | AID 651719;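 active = inhibition above the screen-wide average plus 3 SD, cut at about 13% in these data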;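 note: forskolin and galanin both at EC90 stimulate the cells; cAMP rise reported by CNG channel membrane potential dye signal; 0% = forskolin plus galanin with DMSO and 100% = forskolin alone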
Target sequence (O60755 1-299 limits assumed): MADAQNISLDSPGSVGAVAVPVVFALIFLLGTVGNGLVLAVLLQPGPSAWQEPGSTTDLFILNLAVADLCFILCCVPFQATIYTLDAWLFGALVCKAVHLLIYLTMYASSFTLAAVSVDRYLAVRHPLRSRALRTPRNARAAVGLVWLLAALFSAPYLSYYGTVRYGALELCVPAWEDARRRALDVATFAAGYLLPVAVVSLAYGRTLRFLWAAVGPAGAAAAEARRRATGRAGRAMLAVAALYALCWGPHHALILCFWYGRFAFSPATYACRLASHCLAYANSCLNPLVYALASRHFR
CHO parental Ca – counter-screen: ATP calcium response change in parental CHO cells | parental CHO-K1, ATP-induced calcium, Fluo-8 fluorescence | inhibition, % at 5.6 µM | actives 0.63% (n = 330,000) | AID 463079;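 active = inhibition above that plate's mean sample inhibition plus 3 SD, cut at about 26% in these data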;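 note: 0% = ATP-challenged DMSO wells and 100% = DMSO wells without ATP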
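Material: parental CHO cells / Compound: single nominal dose of 5.6 µM per compound / Signal: Fluo-8 fluorescence / Replicates: singlicate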
Starred values were filed as active, the others as inactive; . = no result given. An excerpt weighted towards active compounds, which were near 4.3% of everything screened.

SMILES | TAAR1 antagonist | TAAR1 ag | OX1R antag-1 | OX1R antag-2 | GalR3 antagonist | CHO parental Ca
CCc1nc2ccc(C(=O)Nc3ccc(NC(C)=O)cc3)cn2c1N(C)CCC(C)C | 29.7 | 17.1 | . | . | 2.1 | .
COC(CNC(=O)C(=O)Nc1cc2c3c(c1)CC(=O)N3CCC2)OC | -5.1 | 2.5 | 0.7 | -22.2 | -6.3 | -0.2
CC1(C(=O)NCc2ccccn2)CCN1C(=O)Cc1ccc(Cl)cc1Cl (stereo not drawn) | -13.2 | 1.1 | . | . | -6.8 | .
O=C(CSc1cccc[n+]1[O-])c1cc2ccccc2o1 | . | . | 72.3* | -2.0 | . | 0.1
O=C(CN1CCN(Cc2ccccc2)CC1)N/N=C/c1cccnc1 | -22.3 | 2.1 | 2.0 | -5.0 | -2.5 | 0.2
CCCn1nc(C(=O)Nc2ccc3nc(N4CCOCC4)sc3c2)ccc1=O | 2.7 | 9.7 | . | . | -6.0 | .
CCOC(=O)CNC(=O)c1sc2ncnc(N3CCc4ccccc4C3)c2c1C | . | . | 2.2 | -18.4 | . | -21.4
C[C@@H]1CN([C@@H](C)CO)C(=O)CCCn2nncc2CO[C@@H]1CN(C)S(=O)(=O)c1ccc2ccccc2c1 | -7.3 | 0.0 | . | . | -5.9 | .
COc1ccc(OC2C(=O)N(Cc3ccc4c(c3)OCO4)C2c2sccc2C)cc1 (stereo not drawn) | 50.0* | 3.2 | 16.2 | 28.4 | -11.4 | 11.9
O=C(Nc1ccn(-c2ccccc2)n1)c1ccccc1Br | -4.6 | 1.2 | 46.5 | 6.8 | 0.1 | -5.1
O=C(Nc1ccc(Cl)c(Cl)c1)N(CCCN1CCOCC1)Cc1cccs1 | 39.8 | 45.6* | 14.8 | -20.3 | -2.6 | -7.9
CCOC(=O)C(C)Sc1nc2c(c(=O)[nH]c(=O)n2C)n1CCc1ccccc1 (stereo not drawn) | -3.2 | 15.7 | 30.3 | -5.3 | -1.8 | -17.2
O=C(NCc1cccc(C(F)(F)F)c1)c1csc([C@@H]2C[C@H](O)[C@@H](CO)O2)n1 | -9.2 | 0.6 | . | . | -2.1 | .
COc1ccc(C2c3[nH]c4ccccc4c3C[C@H]3C(=O)N(CCCO)CC(=O)N23)cc1OC (stereo partly drawn) | -2.2 | 2.6 | 17.4 | -10.3 | -8.7 | -2.4
CCN(CC)CCNC(=O)c1ccc2c(c1NCCO)C(=O)c1ccccc1C2=O | -26.3 | 1.2 | 88.6* | -20.5 | -4.4 | -15.2
CCOC(=O)C1=C(COC(=O)c2ccc([N+](=O)[O-])s2)NC(=O)NC1C (stereo not drawn) | -3.2 | 18.5 | 36.7* | -18.2 | -1.2 | 0.2
Cc1cccn2c(=O)c3cc(C(=O)NC4CCCCC4)c(=N)n(CCN4CCOCC4)c3nc12 | -0.6 | -0.6 | 63.3* | -13.6 | -6.5 | -1.9
Cc1ccc(OCC(=O)Nc2cc(S(=O)(=O)N3CCCCC3)ccc2N2CCN(C)CC2)c(C)c1 | -10.6 | 6.2 | 4.5 | -25.3 | -3.1 | -8.5
CC(=O)c1ccc(N2CCN(S(=O)(=O)c3ccc4c(c3)C(Cl)(Cl)C(=O)N4)CC2)cc1 | 19.7 | 21.8 | . | . | -4.7 | .
O=C(Cc1ccc(Cl)cc1)Nc1cccc(S(=O)(=O)Nc2ccccc2F)c1 | 4.0 | 10.2 | 7.0 | -20.6 | -3.4 | -21.9
CCOC(=O)C(C)(C)CC#CCN(CC#Cc1ccccc1)S(=O)(=O)c1ccc(C)cc1 | 29.4 | 0.5 | . | . | -6.6 | .
O=C(Nc1ccc(N=Nc2ccccc2)cc1)c1ccc(Cl)cc1Cl | 1.2 | 6.5 | 1.9 | -10.6 | -2.1 | -8.4
C[C@@H]1NC(=O)c2cc([N+](=O)[O-])cc(I)c2OCC[C@@H](C(=O)NC(CC(=O)O)C(N)=O)NC(=O)[C@H](CCC(=O)O)NC1=O (stereo partly drawn) | . | . | 61.8* | -1.9 | . | -7.2
COc1ccc(-c2csc(NC(=O)CCS(=O)(=O)c3ccccc3)n2)c(OC)c1 | 54.6* | 11.6 | 6.9 | 9.3 | -3.5 | -4.8
COc1ccc(Nc2cc(NCCCO)c([N+](=O)[O-])c3nonc23)cc1 | -34.5 | -1.6 | 49.0* | -6.4 | -10.4 | -16.4
CCNC(=O)N1CCN(c2ccc(N3CCN(Cc4ccccc4)[C@H](C)C3)c(C)c2)[C@@H](C)C1 | -7.7 | 0.3 | . | . | -6.9 | .
Cc1cc2nc(SCCOC(=O)Nc3ccccc3)nc(C)c2cc1C | 12.0 | -1.3 | 71.6* | -23.0 | 0.0 | -49.7
NC(=O)COc1c(-c2ccc(Br)o2)oc2ccccc2c1=O | . | . | 71.7* | 7.2 | . | -12.7
